Measured values reported in ChEMBL document CHEMBL1140930 (J Med Chem, 2009).
pEC50, pIC50: −log10 of the molar value.

What was measured:
[1] = test system: K562; experiment: Antiproliferative activity against human K562 cells after 48 hrs; type: functional, cell-based; conditions: K562, 48 h
How it was run: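 K562 cells (RPMI 1640, 10% FBS, 37 °C, 5% CO2) plated at 2 × 10⁵ cells/mL. Compounds dissolved in DMSO/methanol 1:1, vehicle 0.5%. Cells counted in a Neubauer chamber after 48 h and expressed as % of untreated control. Triplicate wells, three experiments. IC50 from nonlinear regression.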

[2] = target: Tubulin (Sus scrofa, UniProt P02554+P02550); experiment: Inhibition of pig brain tubulin polymerization after 30 mins by turbidimetric assay
How it was run: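 Microtubule protein from porcine brain (80–90% tubulin, 10–20% MAPs), purified by two disassembly/reassembly cycles. Assay buffer: 20 mM PIPES pH 6.8, 80 mM NaCl, 0.5 mM MgCl2, 1 mM EGTA, 1 mM DTT. Protein at 1.2 mg/mL with 0.6 mM GTP final, 1% DMSO final, 37 °C.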

[3] = Antiproliferative activity against human KB/HeLa cells by XTT assay; type: functional, cell-based
How it was run: (§1)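 XTT metabolic read-out. Cells seeded at 1 × 10³–8 × 10⁴ cells/well for logarithmic growth and exposed to graded concentrations for 48 h. At least two replicates. IC50 from nonlinear regression of dose-response curves. LT12/MDR: rat LT12 with ectopic human MDR-1. L1210/VCR: MDR-1 expressing, MRP-1 negative.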

[4] = test system: SK-OV-3; experiment: Antiproliferative activity against human SKOV3 cells by XTT assay; type: functional, cell-based
How it was run: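 XTT metabolic-activity read-out of proliferation. Cells were seeded at 1 × 10³-8 × 10⁴ cells/well for logarithmic growth and exposed to a range of compound concentrations for 48 h. IC50 came from nonlinear regression of dose-response curves, with at least two replicates. The P388/Adr subline was doxorubicin-selected with elevated MDR-1.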

[5] = test system: SF-268; experiment: Antiproliferative activity against human SF268 cells by XTT assay; type: functional, cell-based; how it was run: as §1
[6] = test system: NCI-H460; experiment: Antiproliferative activity against human NCI-H460 cells by XTT assay; type: functional, cell-based; how it was run: as §1
[7] = test system: RKO; experiment: Antiproliferative activity against human RKO cells by XTT assay; type: functional, cell-based
How it was run: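 RKO colon cells with ecdysone-inducible p27Kip1. Day 1: plated with or without 3 µM ponasterone A for 24 h, giving G1 arrest when induced (2 × 10⁴ cells/well induced; 6 × 10³ not induced). Day 2: compound added (DMSO control) for 48 h at 37 °C, then standard XTT. At least duplicate. IC50 by nonlinear regression.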

[8] = test system: RKO; experiment: Antiproliferative activity against human RKO cells containing ecdysone-inducible expression vector of p27kipl by XTT assay; type: functional, cell-based
How it was run: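 RKO cells carried an ecdysone-inducible p27Kip1 vector and were tested with and without induction. On day 1 they were plated with or without 3 µM ponasterone A, which gives G1 arrest, at 2 × 10⁴ cells/well induced or 6 × 10³ not induced, then held 24 h at 37 °C. Compound was then added for 48 h at 37 °C, followed by a standard XTT assay. IC50 came from nonlinear regression, n ≥ 2.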

[9] = Cell cycle arrest in human KB/HeLa cells assessed as G2/M phase accumulation after 24 hrs by FACS analysis; type: functional, cell-based
How it was run: (§2)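 Subconfluent KB/HeLa cells exposed to a range of compound concentrations for 24 h at 37 °C, then detached and fixed in 70% ethanol. DNA stained with propidium iodide after RNase digestion and measured by flow cytometry. Cell-cycle phase fractions taken from cell cycle analysis software. At least two replicates.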

[10] = Cell cycle arrest in human KB/HeLa cells assessed as S phase accumulation at 0.3 nM after 24 hrs by FACS analysis; type: functional, cell-based; how it was run: as §2
[11] = Cell cycle arrest in human KB/HeLa cells assessed as G2/M phase accumulation at 0.3 nM after 24 hrs by FACS analysis; type: functional, cell-based; how it was run: as §2
[12] = Cell cycle arrest in human KB/HeLa cells assessed as G1 phase accumulation at 0.3 nM after 24 hrs by FACS analysis; type: functional, cell-based; how it was run: as §2
[13] = Cell cycle arrest in human KB/HeLa cells assessed as S phase accumulation at 1 nM after 24 hrs by FACS analysis; type: functional, cell-based; how it was run: as §2
[14] = Cell cycle arrest in human KB/HeLa cells assessed as G2/M phase accumulation at 1 nM after 24 hrs by FACS analysis; type: functional, cell-based; how it was run: as §2
[15] = Cell cycle arrest in human KB/HeLa cells assessed as G1 phase accumulation at 1 nM after 24 hrs by FACS analysis; type: functional, cell-based; how it was run: as §2
[16] = Cell cycle arrest in human KB/HeLa cells assessed as S phase accumulation at 3.16 nM after 24 hrs by FACS analysis; type: functional, cell-based; how it was run: as §2
[17] = Cell cycle arrest in human KB/HeLa cells assessed as G1 phase accumulation at 3.16 nM after 24 hrs by FACS analysis; type: functional, cell-based; how it was run: as §2
[18] = Cell cycle arrest in human KB/HeLa cells assessed as S phase accumulation at 10 nM after 24 hrs by FACS analysis; type: functional, cell-based; how it was run: as §2
[19] = Cell cycle arrest in human KB/HeLa cells assessed as G2/M phase accumulation at 10 nM after 24 hrs by FACS analysis; type: functional, cell-based; how it was run: as §2
[20] = Cell cycle arrest in human KB/HeLa cells assessed as G1 phase accumulation at 10 nM after 24 hrs by FACS analysis; type: functional, cell-based; how it was run: as §2
[21] = Cell cycle arrest in human KB/HeLa cells assessed as S phase accumulation at 31.6 nM after 24 hrs by FACS analysis; type: functional, cell-based; how it was run: as §2
[22] = Cell cycle arrest in human KB/HeLa cells assessed as G2/M phase accumulation at 31.6 nM after 24 hrs by FACS analysis; type: functional, cell-based; how it was run: as §2
[23] = Cell cycle arrest in human KB/HeLa cells assessed as G1 phase accumulation at 31.6 nM after 24 hrs by FACS analysis; type: functional, cell-based; how it was run: as §2
[24] = Cell cycle arrest in human KB/HeLa cells assessed as S phase accumulation at 100 nM after 24 hrs by FACS analysis; type: functional, cell-based; how it was run: as §2
[25] = Cell cycle arrest in human KB/HeLa cells assessed as G2/M phase accumulation at 100 nM after 24 hrs by FACS analysis; type: functional, cell-based; how it was run: as §2
[26] = Cell cycle arrest in human KB/HeLa cells assessed as G1 phase accumulation at 100 nM after 24 hrs by FACS analysis; type: functional, cell-based; how it was run: as §2
[27] = Cell cycle arrest in human KB/HeLa cells assessed as S phase accumulation at 316 nM after 24 hrs by FACS analysis; type: functional, cell-based; how it was run: as §2
[28] = Cell cycle arrest in human KB/HeLa cells assessed as G2/M phase accumulation at 316 nM after 24 hrs by FACS analysis; type: functional, cell-based; how it was run: as §2
[29] = Cell cycle arrest in human KB/HeLa cells assessed as G1 phase accumulation at 316 nM after 24 hrs by FACS analysis; type: functional, cell-based; how it was run: as §2

## O=C(C=C1c2ccccc2C(=O)c2ccccc21)c1ccc(O)cc1
[1]
  pIC50: 5.46
[2]
  IC50: 900 nM

## O=C(C=C1c2ccccc2C(=O)c2ccccc21)c1ccccc1
[1]
  pIC50: 5.44
[2]
  IC50: 5000 nM

## COc1cc(C(=O)C(O)C2c3ccccc3C(=O)c3ccccc32)cc(OC)c1OC (configuration not stated)
[1]
  pIC50: 4.68
[2]
  IC50: > 10000 nM

## COc1cc2c(c(OC)c1OC)-c1ccc(OC)c(=O)cc1[C@@H](NC(C)=O)CC2 [COLCHICINE]
[3]
  pIC50: 8.00
[4]
  pIC50: 8.00
[5]
  pIC50: 8.00
[6]
  pIC50: 8.00
[7]
  pIC50: 8.00
[8]
  pIC50: < 5.52
[9]
  pEC50: 7.85
[10]
  Activity: 26.6%
[11]
  Activity: 10.1%
[12]
  Activity: 63.3%
[13]
  Activity: 25.4%
[14]
  Activity: 10%
[15]
  Activity: 64.7%
[16]
  Activity: 25.1%
[17]
  Activity: 64.3%
[18]
  Activity: 35.7%
[19]
  Activity: 32.1%
[20]
  Activity: 32.2%
[21]
  Activity: 11.9%
[22]
  Activity: 87.6%
[23]
  Activity: 0.5%
[24]
  Activity: 5.1%
[25]
  Activity: 94.7%
[26]
  Activity: 0.3%
[27]
  Activity: 5.2%
[28]
  Activity: 94.5%
[29]
  Activity: 0.3%

## O=C1c2ccccc2C(C(O)C(=O)c2ccccc2)c2ccccc21 (configuration not stated)
[1]
  pIC50: 4.57
[2]
  IC50: > 10000 nM

## O=C(C=C1c2ccccc2C(=O)c2ccccc21)c1ccc(O)c(O)c1
[3]
  pIC50: 6.57
[4]
  pIC50: 6.80
[5]
  pIC50: 6.66
[6]
  pIC50: 6.37
[7]
  pIC50: 6.62
[8]
  pIC50: < 5.05
[1]
  pIC50: 6.80
[2]
  IC50: 2600 nM

## O=C(C=C1c2ccccc2C(=O)c2ccccc21)c1cccs1
[1]
  pIC50: 5.28
[2]
  IC50: 10000 nM

## Cc1ccc(C(=O)C=C2c3ccccc3C(=O)c3ccccc32)cc1
[1]
  pIC50: 6.19
[2]
  IC50: 1100 nM

## COC(=O)C=C1c2ccccc2C(=O)c2ccccc21
[1]
  pIC50: 5.22

## COc1cc(C(=O)C=C2c3ccccc3C(=O)c3ccccc32)cc(OC)c1OC
[1]
  pIC50: 6.15
[2]
  IC50: 3700 nM

## COc1cccc(C(=O)C=C2c3ccccc3C(=O)c3ccccc32)c1
[1]
  pIC50: 5.59
[2]
  IC50: 3300 nM
